Test results taken from ChEMBL document CHEMBL4765409, “Synthesis and biological evaluation of geniposide derivatives as potent and selective PTPlB inhibitors” (Eur J Med Chem, 2020).

Legend:
[1] = target: T1, Tyrosine-protein phosphatase non-receptor type 1 (Homo sapiens, UniProt P18031); assay: Inhibition of recombinant human PTP1B using pNPP as substrate measured after 30 mins
T1 sequence (P18031 whole entry): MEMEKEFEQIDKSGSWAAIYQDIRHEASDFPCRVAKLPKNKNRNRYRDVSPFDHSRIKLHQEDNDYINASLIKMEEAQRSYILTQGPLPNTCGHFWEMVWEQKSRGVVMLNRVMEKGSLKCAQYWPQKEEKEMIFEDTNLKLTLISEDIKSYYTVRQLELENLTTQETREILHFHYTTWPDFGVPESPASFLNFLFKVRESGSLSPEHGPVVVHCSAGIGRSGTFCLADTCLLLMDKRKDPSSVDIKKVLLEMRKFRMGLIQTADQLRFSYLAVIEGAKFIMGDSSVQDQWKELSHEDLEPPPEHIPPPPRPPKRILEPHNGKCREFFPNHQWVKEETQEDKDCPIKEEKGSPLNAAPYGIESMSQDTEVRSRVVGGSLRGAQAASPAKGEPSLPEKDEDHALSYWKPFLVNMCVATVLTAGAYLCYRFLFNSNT
In short: (§1)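 75 nM recombinant enzyme (PTP1B, TCPTP or SHP2) with 2.5 mM pNPP in 10 mM Tris, 25 mM NaCl, 1 mM EDTA, pH 7.1; compounds added from DMSO. Reaction run 30 min at room temperature, stopped with 2.0 N NaOH, pNP read at 405 nm. Sodium vanadate as positive control. IC50 from enzyme progress curves; means of triplicates, repeated twice.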

CHO (Cricetulus griseus) = assay: Cytotoxicity against Chinese hamster CHO cells assessed as reduction in cell viability measured after 24 hrs by MTT assay
CHO = assay: Cytotoxicity against CHO cells assessed as reduction in cell viability measured after 24 hrs by MTT assay; format: cell-based; settings: Cricetulus griseus
In short: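 CHO cells in DMEM with 10% FBS and 1% penicillin-streptomycin, 5% CO2, 37 °C; 5×10^3 cells/well seeded, treated after 24 h with varying compound concentrations for 24 h. MTT then added for 4 h at 37 °C in the dark, medium removed, formazan dissolved in DMSO, OD read at 490 nm.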

[2] = target: T2, Tyrosine-protein phosphatase non-receptor type 2 (Homo sapiens, UniProt P17706); assay: Inhibition of recombinant human TCPTP using pNPP as substrate measured after 30 mins; in short: as §1
T2 sequence (P17706 whole entry): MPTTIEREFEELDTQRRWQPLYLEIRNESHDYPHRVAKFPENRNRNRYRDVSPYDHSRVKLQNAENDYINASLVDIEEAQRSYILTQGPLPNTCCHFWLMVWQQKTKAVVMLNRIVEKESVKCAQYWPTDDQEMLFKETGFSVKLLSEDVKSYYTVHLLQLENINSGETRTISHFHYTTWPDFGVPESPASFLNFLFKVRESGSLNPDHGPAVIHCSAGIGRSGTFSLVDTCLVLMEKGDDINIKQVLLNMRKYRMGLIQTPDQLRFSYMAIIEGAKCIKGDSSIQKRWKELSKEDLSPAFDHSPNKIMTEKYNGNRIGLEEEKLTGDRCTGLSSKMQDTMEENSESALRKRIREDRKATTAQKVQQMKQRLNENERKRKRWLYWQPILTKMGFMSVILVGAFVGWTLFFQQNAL

[3] = target: T3, Tyrosine-protein phosphatase non-receptor type 11 (Homo sapiens, UniProt Q06124); assay: Inhibition of recombinant SHP2 (unknown origin) using pNPP as substrate measured after 30 mins; in short: as §1
T3 sequence (Q06124 whole entry): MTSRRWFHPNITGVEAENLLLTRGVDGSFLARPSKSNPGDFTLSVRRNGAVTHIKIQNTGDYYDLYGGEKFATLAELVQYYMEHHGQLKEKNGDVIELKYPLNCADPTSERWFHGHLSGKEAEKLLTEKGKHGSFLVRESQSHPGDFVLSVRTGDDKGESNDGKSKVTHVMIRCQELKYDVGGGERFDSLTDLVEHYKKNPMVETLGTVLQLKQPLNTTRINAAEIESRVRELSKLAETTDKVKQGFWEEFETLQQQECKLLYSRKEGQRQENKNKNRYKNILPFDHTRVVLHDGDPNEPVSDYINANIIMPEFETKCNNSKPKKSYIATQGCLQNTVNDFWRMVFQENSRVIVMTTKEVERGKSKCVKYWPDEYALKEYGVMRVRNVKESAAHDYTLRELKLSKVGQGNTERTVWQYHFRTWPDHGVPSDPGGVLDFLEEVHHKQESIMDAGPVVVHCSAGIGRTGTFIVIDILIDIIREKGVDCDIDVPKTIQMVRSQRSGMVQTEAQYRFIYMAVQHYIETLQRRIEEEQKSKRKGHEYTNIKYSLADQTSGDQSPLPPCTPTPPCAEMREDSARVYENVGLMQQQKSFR

[4] = target: T4, Tyrosine-protein phosphatase non-receptor type 1 (Homo sapiens) (UniProt P18031); assay: Inhibition of PTP1B in human HepG2 cells assessed as improvement in insulin-induced 2-NBDG uptake at 10 uM incubated for 24 hrs prior to compound washout followed by insulin stimulation for 20 mins and subsequent 2-NBDG addition measured after 60 mins by FACS analysis relative to control; format: cell-based
T4 sequence (whole entry): T1 sequence (P18031 whole entry)
In short: (§2)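 HepG2 cells in DMEM with 10% FBS and 1% penicillin-streptomycin, 5% CO2, 37 °C; 5×10^4 cells/well in 24-well plates. Compound exposure 24 h, then two PBS washes. Stimulated with 100 nM insulin for 20 min, then 50 μM 2-NBDG for 60 min. Uptake read by flow cytometry, FL1 channel; pioglitazone as positive control.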

[5] = target: T4, Tyrosine-protein phosphatase non-receptor type 1 (Homo sapiens); assay: Inhibition of PTP1B in human HepG2 cells assessed as improvement in insulin-induced 2-NBDG uptake at 5 uM incubated for 24 hrs prior to compound washout followed by insulin stimulation for 20 mins and subsequent 2-NBDG addition measured after 60 mins by FACS analysis relative to control; format: cell-based; in short: as §2
[6] = target: T4, Tyrosine-protein phosphatase non-receptor type 1 (Homo sapiens); assay: Inhibition of PTP1B in human HepG2 cells assessed as improvement in insulin-induced 2-NBDG uptake at 20 uM incubated for 24 hrs prior to compound washout followed by insulin stimulation for 20 mins and subsequent 2-NBDG addition measured after 60 mins by FACS analysis relative to control; format: cell-based; in short: as §2
[7] = target: T1, Tyrosine-protein phosphatase non-receptor type 1; assay: Inhibition of recombinant human PTP1B (1 to 322 residues) expressed in Escherichia coli using IR5 (1142 to 1153, pY1146) as substrate by malachite green dye based colorimetric assay

Compound	IC50 [1] [µM]	IC50 (CHO (Cricetulus griseus)) [µM]	IC50 (CHO) [µM]	IC50 [2] [µM]	IC50 [3] [µM]	also measured
CCOS(=O)(=O)/C=C/c1ccc(OCC2=CC[C@@H]3C(C(=O)OC)=CO[C@@H](OCc4ccccc4)[C@H]23)cc1	13.2	–	–	–	–	–
CCOS(=O)(=O)/C=C/c1ccc(OCC2=CC[C@@H]3C(C(=O)Nc4ccc(Oc5ccc6ccccc6c5)cc4)=CO[C@@H](OC)[C@H]23)cc1	0.75	> 200	> 200	–	–	–
COc1ccccc1NC(=O)C1=CO[C@@H](O[C@@H]2O[C@H](CO)[C@@H](O)[C@H](O)[C@H]2O)[C@@H]2C(CO)=CC[C@H]12	50.8	–	–	–	–	–
COC(=O)C1=CO[C@@H](O)[C@@H]2C(CO)=CC[C@H]12 [GENIPIN]	> 500	–	–	> 500	> 500	–
CCOS(=O)(=O)/C=C/c1ccc(OCC2=CC[C@@H]3C(C(=O)Nc4ccc(Oc5ccc(-c6ccccc6)cc5)cc4)=CO[C@@H](OC)[C@H]23)cc1	0.43	> 200	> 200	0.95	1.24	inhibition [4]: 68%; inhibition [5]: 38.6%; inhibition [6]: 69.6%
CCOS(=O)(=O)/C=C/c1ccc(OCC2=CC[C@@H]3C(C(=O)Nc4ccc(Oc5ccccc5)cc4)=CO[C@@H](OC)[C@H]23)cc1	2.67	> 200	> 200	–	–	–
COC(=O)C1=CO[C@@H](O[C@@H]2O[C@H](CO)[C@@H](O)[C@H](O)[C@H]2O)[C@@H]2C(CO)=CC[C@H]12 [GENIPOSIDE]	> 500	–	–	> 500	> 500	–
O=C(Nc1ccc(Oc2ccccc2)cc1)C1=CO[C@@H](O[C@@H]2O[C@H](COCc3ccccc3)[C@@H](OCc3ccccc3)[C@H](OCc3ccccc3)[C@H]2OCc2ccccc2)[C@@H]2C(COCc3ccccc3)=CC[C@H]12	0.4	> 200	> 200	–	–	–
COC(=O)C1=CO[C@@H](OCc2ccccc2)[C@@H]2C(CO)=CC[C@H]12	40.3	–	–	–	–	–
O=C(O)C1=CO[C@@H](O[C@@H]2O[C@H](COCc3ccccc3)[C@@H](OCc3ccccc3)[C@H](OCc3ccccc3)[C@H]2OCc2ccccc2)[C@@H]2C(COCc3ccccc3)=CC[C@H]12	0.38	> 200	> 200	1.32	3.32	–
O=C(Nc1ccccc1F)C1=CO[C@@H](O[C@@H]2O[C@H](CO)[C@@H](O)[C@H](O)[C@H]2O)[C@@H]2C(CO)=CC[C@H]12	20.8	–	–	–	–	–
CCc1ccc(CCOc2ccc(CC3SC(=O)NC3=O)cc2)nc1 (stereo not drawn)	–	–	–	–	–	inhibition [4]: 46%; inhibition [5]: 33.8%; inhibition [6]: 63.5%
O=C1C[C@@H](O[C@@H]2O[C@H](CO)[C@@H](O)[C@H](O)[C@H]2O)CO1	5.8	–	–	> 50	> 50	IC50 [7]: 5.14 µM
CCOS(=O)(=O)/C=C/c1ccc(OCC2=CC[C@@H]3C(C(=O)Nc4ccc(Oc5ccccc5)cc4)=CO[C@@H](OCc4ccccc4)[C@H]23)cc1	0.99	> 200	62	–	–	–
CCOS(=O)(=O)/C=C/c1ccc(OCC2=CC[C@@H]3C(C(=O)Nc4ccc(Oc5ccc(Br)cc5Cl)cc4)=CO[C@@H](OCc4ccccc4)[C@H]23)cc1	0.41	> 200	> 200	1.29	3.97	inhibition [4]: 68.3%; inhibition [5]: 43.8%; inhibition [6]: 64.4%
CC(C)(C)c1ccc(Oc2ccc(NC(=O)C3=CO[C@@H](O[C@@H]4O[C@H](CO)[C@@H](O)[C@H](O)[C@H]4O)[C@@H]4C(CO)=CC[C@H]34)cc2)cc1	17.7	–	–	> 100	> 100	–
CCc1ccccc1NC(=O)C1=CO[C@@H](O[C@@H]2O[C@H](CO)[C@@H](O)[C@H](O)[C@H]2O)[C@@H]2C(CO)=CC[C@H]12	18.3	–	–	> 100	> 100	–
CCO[C@@H]1OC=C(C(=O)OC)[C@H]2CC=C(CO)[C@@H]12	64.7	–	–	–	–	–
O=C(Nc1ccccc1)C1=CO[C@@H](O[C@@H]2O[C@H](CO)[C@@H](O)[C@H](O)[C@H]2O)[C@@H]2C(CO)=CC[C@H]12	> 100	–	–	–	–	–
CCOS(=O)(=O)/C=C/c1ccc(OCC2=CC[C@@H]3C(C(=O)Nc4ccc(Oc5ccc(Br)cc5Cl)cc4)=CO[C@@H](OC)[C@H]23)cc1	1.05	> 200	> 200	–	–	–
COC(=O)C1=CO[C@@H](O[C@@H]2O[C@H](COCc3ccccc3)[C@@H](OCc3ccccc3)[C@H](OCc3ccccc3)[C@H]2OCc2ccccc2)[C@@H]2C(COCc3ccccc3)=CC[C@H]12	0.68	> 200	42	–	–	–
O=C(Nc1ccc(Oc2ccccc2)cc1)C1=CO[C@@H](O[C@@H]2O[C@H](CO)[C@@H](O)[C@H](O)[C@H]2O)[C@@H]2C(CO)=CC[C@H]12	25.2	–	–	–	–	–
CCOS(=O)(=O)/C=C/c1ccc(CNC(=O)C2=CO[C@@H](O[C@@H]3O[C@H](COCc4ccccc4)[C@@H](OCc4ccccc4)[C@H](OCc4ccccc4)[C@H]3OCc3ccccc3)[C@@H]3C(COCc4ccccc4)=CC[C@H]23)cc1	0.35	> 200	> 200	–	–	inhibition [4]: 36.5%; inhibition [5]: 43.4%; inhibition [6]: 49.8%
COC(=O)C1=CO[C@@H](OC)[C@@H]2C(CO)=CC[C@H]12	236	–	–	–	–	–
O=C(Nc1ccc(-c2ccccc2)cc1)C1=CO[C@@H](O[C@@H]2O[C@H](CO)[C@@H](O)[C@H](O)[C@H]2O)[C@@H]2C(CO)=CC[C@H]12	21.7	–	–	–	–	–
